Laboratory results as given in ChEMBL document CHEMBL4823302, “Evaluation of γ-carboline-phenothiazine conjugates as simultaneous NMDA receptor blockers and cholinesterase inhibitors” (Bioorg Med Chem, 2021).

What was measured:
[1] = molecular target: Glutamate NMDA receptor; GRIN1/GRIN2B (Homo sapiens, UniProt Q05586+Q13224); assay: Inhibition of human GluN1-1a/NR2B receptor expressed in transgenic mouse fibroblast cells assessed as inhibition of L-glutamate-induced excitotoxicity by measuring LDH activity by cell based assay
Chain of Glutamate NMDA receptor; GRIN1/GRIN2B (Q13224 whole entry, looked up, other chains not shown): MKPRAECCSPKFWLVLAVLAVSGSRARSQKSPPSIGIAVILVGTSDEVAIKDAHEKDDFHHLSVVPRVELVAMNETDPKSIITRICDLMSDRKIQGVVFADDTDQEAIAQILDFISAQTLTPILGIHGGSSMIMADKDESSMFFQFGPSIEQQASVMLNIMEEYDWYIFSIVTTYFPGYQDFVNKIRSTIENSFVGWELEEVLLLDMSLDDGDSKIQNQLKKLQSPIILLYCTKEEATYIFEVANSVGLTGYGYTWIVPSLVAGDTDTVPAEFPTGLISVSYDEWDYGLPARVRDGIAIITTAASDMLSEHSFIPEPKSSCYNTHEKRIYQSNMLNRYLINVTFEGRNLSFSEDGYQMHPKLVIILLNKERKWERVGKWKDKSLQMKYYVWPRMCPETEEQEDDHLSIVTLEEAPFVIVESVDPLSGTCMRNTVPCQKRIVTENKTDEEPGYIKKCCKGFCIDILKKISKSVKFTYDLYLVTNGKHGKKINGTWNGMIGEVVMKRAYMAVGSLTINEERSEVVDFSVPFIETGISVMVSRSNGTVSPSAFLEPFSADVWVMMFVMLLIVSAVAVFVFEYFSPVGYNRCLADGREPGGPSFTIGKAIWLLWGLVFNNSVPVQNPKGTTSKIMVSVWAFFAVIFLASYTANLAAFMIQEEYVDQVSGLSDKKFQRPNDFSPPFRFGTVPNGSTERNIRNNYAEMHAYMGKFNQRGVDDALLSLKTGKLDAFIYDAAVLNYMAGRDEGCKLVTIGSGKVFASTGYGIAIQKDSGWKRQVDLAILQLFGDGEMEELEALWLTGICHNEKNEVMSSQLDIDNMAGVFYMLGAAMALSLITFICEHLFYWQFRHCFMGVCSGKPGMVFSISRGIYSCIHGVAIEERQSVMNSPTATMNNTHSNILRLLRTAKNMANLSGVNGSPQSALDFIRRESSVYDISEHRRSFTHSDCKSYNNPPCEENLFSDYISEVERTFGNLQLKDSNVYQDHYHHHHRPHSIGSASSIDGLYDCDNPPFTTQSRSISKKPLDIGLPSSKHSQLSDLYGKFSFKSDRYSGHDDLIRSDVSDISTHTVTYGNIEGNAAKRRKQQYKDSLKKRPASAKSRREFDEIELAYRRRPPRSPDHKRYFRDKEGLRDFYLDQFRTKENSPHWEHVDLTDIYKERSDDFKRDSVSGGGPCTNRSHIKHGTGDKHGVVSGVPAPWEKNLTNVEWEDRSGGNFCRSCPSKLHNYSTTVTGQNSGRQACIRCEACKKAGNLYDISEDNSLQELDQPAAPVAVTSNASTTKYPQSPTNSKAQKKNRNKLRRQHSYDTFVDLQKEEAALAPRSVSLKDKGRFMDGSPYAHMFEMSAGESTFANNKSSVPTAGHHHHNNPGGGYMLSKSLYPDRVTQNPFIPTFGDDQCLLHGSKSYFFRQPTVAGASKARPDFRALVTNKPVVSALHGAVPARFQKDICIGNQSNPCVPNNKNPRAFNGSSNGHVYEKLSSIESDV
Summary of the method: (§1)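 Stably transfected mouse fibroblasts expressing human GluN1-1a/2A or GluN1-1a/2B receptors; excitotoxicity induced with 10 μM L-glutamate plus 10 μM glycine and quantified as LDH activity in medium. Agonists without antagonist defined 100%; agonists plus 100 μM ketamine defined 0%. IC50 ± SD from at least three independent experiments.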

Cholinesterase = Cholinesterase (Equus caballus, UniProt P81908); assay: Inhibition of recombinant equine BChE by Ellman's method
Chain of Cholinesterase (P81908 whole entry): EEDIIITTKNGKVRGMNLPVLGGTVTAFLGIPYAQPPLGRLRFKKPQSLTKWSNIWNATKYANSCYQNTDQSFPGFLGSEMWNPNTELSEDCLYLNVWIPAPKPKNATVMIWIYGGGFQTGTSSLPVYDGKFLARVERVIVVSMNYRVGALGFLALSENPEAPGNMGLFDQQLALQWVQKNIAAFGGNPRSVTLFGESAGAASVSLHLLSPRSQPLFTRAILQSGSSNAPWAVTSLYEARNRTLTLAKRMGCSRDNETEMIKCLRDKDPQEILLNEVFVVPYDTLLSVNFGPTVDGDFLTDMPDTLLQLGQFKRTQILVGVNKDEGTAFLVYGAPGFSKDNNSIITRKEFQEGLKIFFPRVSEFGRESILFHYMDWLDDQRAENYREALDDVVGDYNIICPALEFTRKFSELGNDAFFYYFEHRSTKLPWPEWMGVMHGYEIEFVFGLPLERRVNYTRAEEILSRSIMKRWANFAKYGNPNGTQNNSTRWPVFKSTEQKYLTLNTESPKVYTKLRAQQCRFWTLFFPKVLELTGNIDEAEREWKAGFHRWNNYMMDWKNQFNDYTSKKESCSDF

[2] = molecular target: T1, Glutamate NMDA receptor; GRIN1/GRIN2A (Homo sapiens, UniProt Q05586+Q12879); assay: Inhibition of human GluN1-1a/NR2A receptor expressed in transgenic mouse fibroblast cells assessed as inhibition of L-glutamate-induced excitotoxicity by measuring LDH activity by cell based assay; summary of the method: as §1
Acetylcholinesterase [3] = molecular target: T2, Acetylcholinesterase (Homo sapiens, UniProt P22303); assay: Inhibition of recombinant human AChE expressed in HEK293 cells by Ellman's method; format: cell-based
T2 sequence (P22303 whole entry): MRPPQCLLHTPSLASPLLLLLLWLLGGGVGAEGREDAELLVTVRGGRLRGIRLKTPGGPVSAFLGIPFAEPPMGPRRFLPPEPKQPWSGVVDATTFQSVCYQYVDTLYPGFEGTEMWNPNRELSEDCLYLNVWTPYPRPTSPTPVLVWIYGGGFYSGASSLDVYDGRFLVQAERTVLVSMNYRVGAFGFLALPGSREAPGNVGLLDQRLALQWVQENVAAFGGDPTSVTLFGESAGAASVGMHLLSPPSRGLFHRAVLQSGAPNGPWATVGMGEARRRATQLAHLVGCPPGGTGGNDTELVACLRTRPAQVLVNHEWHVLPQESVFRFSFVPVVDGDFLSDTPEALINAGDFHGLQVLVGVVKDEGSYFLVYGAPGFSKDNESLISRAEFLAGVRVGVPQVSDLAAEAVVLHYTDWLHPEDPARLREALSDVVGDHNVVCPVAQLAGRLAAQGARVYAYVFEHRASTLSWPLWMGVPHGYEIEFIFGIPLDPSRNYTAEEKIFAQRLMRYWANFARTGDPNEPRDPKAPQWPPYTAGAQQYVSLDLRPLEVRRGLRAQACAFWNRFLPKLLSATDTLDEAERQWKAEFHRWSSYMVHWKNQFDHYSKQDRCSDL

[4] = Solubility of the compound at >= 50 uM; format: physicochemical
[5] = system: Glutamate NMDA receptor GRIN1/GRIN2B (Homo sapiens); assay: Inhibition of human GluN1-1a/NR2B receptor expressed in transgenic mouse fibroblast cells assessed as inhibition of L-glutamate-induced excitotoxicity at 20 uM by measuring LDH activity by cell based assay
[6] = molecular target: T1, Glutamate NMDA receptor; GRIN1/GRIN2A; assay: Inhibition of human GluN1-1a/NR2A receptor expressed in transgenic mouse fibroblast cells assessed as inhibition of L-glutamate-induced excitotoxicity at 50 uM by measuring LDH activity by cell based assay
Summary of the method: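 Mouse fibroblasts stably expressing human GluN1-1a/2A or GluN1-1a/2B receptors were exposed to 10 μM L-glutamate plus glycine with test agent. Excitotoxicity was read as LDH activity in the medium. Agonists alone defined 100%; agonists plus 100 μM ketamine defined 0%. Percent inhibition at the single test concentration came from at least three independent experiments.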

[7] = Solubility of the compound in buffer at > 20 uM; format: physicochemical
[8] = molecular target: Cholinesterase (Equus caballus) (UniProt P81908); assay: Inhibition of recombinant equine BChE at 20 uM by Ellman's method relative to control
Chain of Cholinesterase (Equus caballus) (P81908 whole entry): as the sequence (P81908 whole entry) above
Summary of the method: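 Ellman assay with equine BChE as enzyme, compound at single concentration as listed; percent inhibition relative to control, measured in triplicate.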

Acetylcholinesterase [9] = molecular target: T2, Acetylcholinesterase; assay: Inhibition of recombinant human AChE expressed in HEK293 cells at 20 uM by Ellman's method relative to control; format: cell-based
[10] = Selectivity ratio of IC50 for recombinant human AChE to IC50 for equine BuChE

## COc1ccc2c(c1)c1cnccc1n2CCC(=O)N1c2ccccc2Sc2ccccc21
[1]
  IC50: 600 nM
Cholinesterase
  IC50: 37 nM
[2]
  IC50: 800 nM
Acetylcholinesterase [3]
  IC50: 540 nM

## C[n+]1ccc2[nH]c3ccc(F)cc3c2c1.[I-]
[4]
  solubility: Insoluble
[5]
  inhibition: < 50%
Cholinesterase
  IC50: 2700 nM
[6]
  inhibition: < 50%
Acetylcholinesterase [3]
  IC50: 1900 nM

## O=C(CCn1c2ccccc2c2cnccc21)N1c2ccccc2Sc2ccccc21
[1]
  IC50: 3000 nM
Cholinesterase
  IC50: 8 nM
[2]
  IC50: 4200 nM
Acetylcholinesterase [3]
  IC50: 2300 nM

## Cc1ccc2[nH]c3cc[n+](C)cc3c2c1.[I-]
[4]
  solubility: Insoluble
[5]
  inhibition: < 50%
Cholinesterase
  IC50: 5500 nM
[6]
  inhibition: < 50%
Acetylcholinesterase [3]
  IC50: 9100 nM

## Cc1ccc2c(c1)c1c[n+](C)ccc1n2CCC(=O)N1c2ccccc2Sc2ccccc21
[1]
  IC50: 500 nM
Cholinesterase
  IC50: 32 nM
[2]
  IC50: 900 nM
Acetylcholinesterase [3]
  IC50: 1100 nM

## C[n+]1ccc2c(c1)c1ccccc1n2CCCCCCCCCn1c2ccccc2c2c[n+](C)ccc21
Acetylcholinesterase [3]
  IC50: 0.33 nM

## Fc1ccc2[nH]c3c(c2c1)CN(Cc1ccccc1)CC3
[4]
  solubility: Insoluble
[5]
  inhibition: < 50%
Cholinesterase
  IC50: 2100 nM
[7]
  solubility: Insoluble
[6]
  inhibition: < 50%
Acetylcholinesterase [3]
  IC50: 17600 nM

## c1ccc2c(c1)Nc1ccccc1S2 [PHENOTHIAZINE]
[8]
  inhibition: < 50%
Acetylcholinesterase [9]
  inhibition: < 30%
[7]
  solubility: Insoluble
[6]
  inhibition: < 50%

## O=C(CCn1c2ccncc2c2cc(F)ccc21)N1c2ccccc2Sc2ccccc21
[1]
  IC50: 2700 nM
Cholinesterase
  IC50: 8 nM
[2]
  IC50: 1700 nM
[10]
  Ratio IC50: 775
Acetylcholinesterase [3]
  IC50: 6200 nM

## Cn1ccc2nc3ccccc3c-2c1.I
[4]
  solubility: Insoluble
[5]
  inhibition: < 50%
Cholinesterase
  IC50: 890 nM
[6]
  inhibition: < 50%
Acetylcholinesterase [3]
  IC50: 8700 nM

## [Br-].c1ccc(C[n+]2ccc3[nH]c4ccccc4c3c2)cc1
[4]
  solubility: Insoluble
[5]
  inhibition: < 50%
Cholinesterase
  IC50: 1900 nM
[6]
  inhibition: < 50%
Acetylcholinesterase [3]
  IC50: 8600 nM

## Cc1ccc2[nH]c3ccncc3c2c1
[4]
  solubility: Insoluble
[5]
  inhibition: < 50%
Cholinesterase
  IC50: 1400 nM
[6]
  inhibition: < 50%
Acetylcholinesterase [3]
  IC50: 35400 nM

## c1ccc(CN2CCc3[nH]c4ccccc4c3C2)cc1
[4]
  solubility: Insoluble
[5]
  inhibition: < 50%
Cholinesterase
  IC50: 6500 nM
[6]
  inhibition: < 50%
Acetylcholinesterase [3]
  IC50: 20400 nM

## COc1ccc2[nH]c3ccncc3c2c1
[4]
  solubility: Insoluble
[5]
  inhibition: < 50%
Cholinesterase
  IC50: 12600 nM
[6]
  inhibition: < 50%
Acetylcholinesterase [3]
  IC50: 49600 nM
